Among the data in ChEMBL document CHEMBL4706541, “Design and synthesis of 1H-indazole-3-carboxamide derivatives as potent and selective PAK1 inhibitors with anti-tumour migration and invasion activities” (Eur J Med Chem, 2020) are Activity and inhibition values, retold here.

Assay [1] has as its target Tyrosine-protein kinase ABL1 (Homo sapiens) (UniProt P00519). The experiment in a line: Inhibition of ABL1 (unknown origin) assessed as residual activity at 0.1 uM preincubated for 20 min followed by [gamma33P]ATP addition and measured after 120 mins by Hotspot assay relative to control. Conditions: time 140.0 min. The method in brief:
(§1)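 Radiometric HotSpot kinase assay. Kinase and substrate are combined in 20 mM Hepes pH 7.5, 10 mM MgCl2, 1 mM EGTA, 0.02% Brij35, 0.02 mg/mL BSA, 0.1 mM Na3VO4, 2 mM DTT and 1% DMSO. Compound is added and preincubated 20 min at room temperature. The reaction starts with ATP plus 33P-ATP at 10 µM final and runs 120 min at 25 °C. Filter-binding read-out, given as % activity remaining versus DMSO.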

The target in assay [2] is RAC-alpha serine/threonine-protein kinase (Homo sapiens) (UniProt P31749). The experiment in a line: Inhibition of AKT1 (unknown origin) assessed as residual activity at 0.1 uM preincubated for 20 min followed by [gamma33P]ATP addition and measured after 120 mins by Hotspot assay relative to control. To be noted: time 140.0 min. The method in brief:
as §1

For assay [3], the target named is ALK tyrosine kinase receptor (Homo sapiens) (UniProt Q9UM73). The experiment in a line: Inhibition of ALK (unknown origin) assessed as residual activity at 0.1 uM preincubated for 20 min followed by [gamma33P]ATP addition and measured after 120 mins by Hotspot assay relative to control. Conditions: time 140.0 min. The method in brief: as §1
Assay [4] has as its target Aurora kinase A (Homo sapiens) (UniProt O14965). The experiment in a line: Inhibition of AuroraA (unknown origin) assessed as residual activity at 0.1 uM preincubated for 20 min followed by [gamma33P]ATP addition and measured after 120 mins by Hotspot assay relative to control. To be noted: time 140.0 min. In short, it runs like this: as §1
Assay [5] deals with Tyrosine-protein kinase receptor UFO (Homo sapiens) (UniProt P30530). The experiment in a line: Inhibition of AXL (unknown origin) assessed as residual activity at 0.1 uM preincubated for 20 min followed by [gamma33P]ATP addition and measured after 120 mins by Hotspot assay relative to control. To be noted: time 140.0 min. The method in brief: as §1
For assay [6], the target named is Tyrosine-protein kinase BTK (Homo sapiens) (UniProt Q06187). The experiment in a line: Inhibition of BTK (unknown origin) assessed as residual activity at 0.1 uM preincubated for 20 min followed by [gamma33P]ATP addition and measured after 120 mins by Hotspot assay relative to control. Conditions: time 140.0 min. In short, it runs like this:
as §1

For assay [7], the target named is CDK6/cyclin D1 (Homo sapiens) (UniProt P24385+Q00534). The experiment in a line: Inhibition of CDK6/cyclin Dl (unknown origin) assessed as residual activity at 0.1 uM preincubated for 20 min followed by [gamma33P]ATP addition and measured after 120 mins by Hotspot assay relative to control. Conditions: time 140.0 min. In kind it is protein-complex assay. In short, it runs like this: as §1

Assay [8] addresses Epidermal growth factor receptor (Homo sapiens) (UniProt P00533). The experiment in a line: Inhibition of EGFR (unknown origin) assessed as residual activity at 0.1 uM preincubated for 20 min followed by [gamma33P]ATP addition and measured after 120 mins by Hotspot assay relative to control. Conditions: time 140.0 min. The method in brief:
as §1

Assay [9] has as its target Mitogen-activated protein kinase 3 (Homo sapiens) (UniProt P27361). The experiment in a line: Inhibition of ERK1 (unknown origin) assessed as residual activity at 0.1 uM preincubated for 20 min followed by [gamma33P]ATP addition and measured after 120 mins by Hotspot assay relative to control. To be noted: time 140.0 min. The method in brief:
as §1

The target of assay [10] is Mitogen-activated protein kinase kinase kinase kinase 1 (Homo sapiens) (UniProt Q92918). The experiment in a line: Inhibition of MAP4K1 (unknown origin) assessed as residual activity at 0.1 uM preincubated for 20 min followed by [gamma33P]ATP addition and measured after 120 mins by Hotspot assay relative to control. Conditions: time 140.0 min. In short, it runs like this:
as §1

Assay [11] deals with Tyrosine-protein kinase JAK1 (Homo sapiens) (UniProt P23458). The experiment in a line: Inhibition of JAK1 (unknown origin) assessed as residual activity at 0.1 uM preincubated for 20 min followed by [gamma33P]ATP addition and measured after 120 mins by Hotspot assay relative to control. To be noted: time 140.0 min. In short, it runs like this: as §1
Assay [12] addresses Tyrosine-protein kinase Lck (Homo sapiens) (UniProt P06239). The experiment in a line: Inhibition of LCK (unknown origin) assessed as residual activity at 0.1 uM preincubated for 20 min followed by [gamma33P]ATP addition and measured after 120 mins by Hotspot assay relative to control. Conditions: time 140.0 min. The method in brief:
as §1

In assay [13] the target is Mitogen-activated protein kinase 14 (Homo sapiens) (UniProt Q16539). The experiment in a line: Inhibition of P38alpha (unknown origin) assessed as residual activity at 0.1 uM preincubated for 20 min followed by [gamma33P]ATP addition and measured after 120 mins by Hotspot assay relative to control. Conditions: time 140.0 min. The method in brief:
as §1

The target in assay [14] is T1, Serine/threonine-protein kinase PAK 1 (Homo sapiens, UniProt Q13153). The experiment in a line: Inhibition of full length recombinant human N-terminal GST/His6-tagged PAK1 expressed in sf9 insect cells assessed as residual activity at 0.1 uM using tetra LRRWSLG as substrate preincubated for 20 min followed by [gamma33P]ATP addition and measured after 120 mins by Hotspot assay relative to control. To be noted: time 140.0 min. In short, it runs like this: as §1

The target in assay [15] is Serine/threonine-protein kinase PAK 4 (Homo sapiens, UniProt O96013). The experiment in a line: Inhibtion of full length recombinant human N-terminal GST/His6-tagged PAK4 expressed in baculovirus infected sf9 insect cells assessed as residual activity at 0.1 uM using tetra LRRWSLG as substrate preincubated for 20 min followed by [gamma33P]ATP addition and measured after 120 mins by Hotspot assay relative to control. To be noted: time 140.0 min. In short, it runs like this: as §1

For assay [16], the target named is Serine/threonine-protein kinase PAK 6 (Homo sapiens) (UniProt Q9NQU5). The experiment in a line: Inhibtion of full length recombinant human N-terminal GST/His6-tagged PAK6 expressed in sf9 insect cells assessed as residual activity at 0.1 uM using tetra LRRWSLG as substrate preincubated for 20 min followed by [gamma33P]ATP addition and measured after 120 mins by Hotspot assay relative to control. To be noted: time 140.0 min. In short, it runs like this:
as §1

For assay [17], the target named is T1, Serine/threonine-protein kinase PAK 1. The experiment in a line: Inhibition of PAK1 phosphorylation at ser144 residue in human MDA-MB-231 cells after 1 to 24 hrs by Western blot analysis. In kind it is cell-based. To be noted: dose 2.5-20 µM, time 1-24 hrs. The method in brief: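 Whole-cell extracts made from 1×10^6 treated cells in RIPA buffer (50 mM Tris/HCl pH 7.4, 150 mM NaCl, 1% NP-40, 0.25% deoxycholate, 1 mM EDTA, protease inhibitors). Proteins separated by SDS-PAGE, blotted to PVDF and blocked in 5% milk in TBS-T. Membranes probed for PAK1, phospho-PAK1 Ser144, Snail and actin, with β-actin as loading control. ECL detection.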
For orientation: In western blotting, separated proteins are transferred to a membrane and probed.

T1 sequence (Q13153 whole entry): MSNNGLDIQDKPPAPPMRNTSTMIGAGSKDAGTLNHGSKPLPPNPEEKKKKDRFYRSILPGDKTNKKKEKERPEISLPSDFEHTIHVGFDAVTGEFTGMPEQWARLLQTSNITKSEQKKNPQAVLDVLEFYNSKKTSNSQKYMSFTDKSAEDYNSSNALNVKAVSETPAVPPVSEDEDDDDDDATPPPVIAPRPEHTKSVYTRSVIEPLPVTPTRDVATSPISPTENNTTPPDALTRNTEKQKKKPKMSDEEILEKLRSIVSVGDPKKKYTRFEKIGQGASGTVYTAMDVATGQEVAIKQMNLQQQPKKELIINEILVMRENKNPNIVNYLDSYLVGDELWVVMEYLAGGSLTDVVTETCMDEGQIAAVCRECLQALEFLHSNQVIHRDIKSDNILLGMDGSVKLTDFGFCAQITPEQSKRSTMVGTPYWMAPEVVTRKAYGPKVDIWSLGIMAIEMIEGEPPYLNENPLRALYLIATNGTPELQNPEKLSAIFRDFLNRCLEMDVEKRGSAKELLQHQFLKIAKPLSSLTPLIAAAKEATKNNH
Chain of Tyrosine-protein kinase receptor UFO (Homo sapiens) (P30530 whole entry): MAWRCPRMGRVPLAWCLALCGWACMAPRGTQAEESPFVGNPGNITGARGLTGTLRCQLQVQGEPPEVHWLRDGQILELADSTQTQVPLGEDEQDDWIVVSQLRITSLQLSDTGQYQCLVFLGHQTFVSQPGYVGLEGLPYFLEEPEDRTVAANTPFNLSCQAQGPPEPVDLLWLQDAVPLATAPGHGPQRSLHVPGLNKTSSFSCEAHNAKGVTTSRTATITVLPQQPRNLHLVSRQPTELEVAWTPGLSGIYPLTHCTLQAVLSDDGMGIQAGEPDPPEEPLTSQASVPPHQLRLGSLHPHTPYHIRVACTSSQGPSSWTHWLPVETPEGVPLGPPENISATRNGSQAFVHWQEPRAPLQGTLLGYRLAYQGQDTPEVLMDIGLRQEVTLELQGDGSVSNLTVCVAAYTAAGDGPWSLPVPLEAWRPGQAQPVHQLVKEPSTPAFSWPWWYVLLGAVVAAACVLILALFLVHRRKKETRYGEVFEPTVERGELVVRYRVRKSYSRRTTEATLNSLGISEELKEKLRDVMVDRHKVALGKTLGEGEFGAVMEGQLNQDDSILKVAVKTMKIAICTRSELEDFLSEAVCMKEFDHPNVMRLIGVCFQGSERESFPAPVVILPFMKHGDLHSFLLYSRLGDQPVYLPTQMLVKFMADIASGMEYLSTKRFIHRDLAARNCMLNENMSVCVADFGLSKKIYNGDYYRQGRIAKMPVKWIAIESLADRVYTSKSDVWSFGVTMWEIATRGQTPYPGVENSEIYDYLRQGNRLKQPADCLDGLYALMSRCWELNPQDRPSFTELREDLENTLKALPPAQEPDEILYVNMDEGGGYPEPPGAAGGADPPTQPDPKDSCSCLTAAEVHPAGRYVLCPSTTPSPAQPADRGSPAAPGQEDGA
Chain of RAC-alpha serine/threonine-protein kinase (Homo sapiens) (P31749 whole entry): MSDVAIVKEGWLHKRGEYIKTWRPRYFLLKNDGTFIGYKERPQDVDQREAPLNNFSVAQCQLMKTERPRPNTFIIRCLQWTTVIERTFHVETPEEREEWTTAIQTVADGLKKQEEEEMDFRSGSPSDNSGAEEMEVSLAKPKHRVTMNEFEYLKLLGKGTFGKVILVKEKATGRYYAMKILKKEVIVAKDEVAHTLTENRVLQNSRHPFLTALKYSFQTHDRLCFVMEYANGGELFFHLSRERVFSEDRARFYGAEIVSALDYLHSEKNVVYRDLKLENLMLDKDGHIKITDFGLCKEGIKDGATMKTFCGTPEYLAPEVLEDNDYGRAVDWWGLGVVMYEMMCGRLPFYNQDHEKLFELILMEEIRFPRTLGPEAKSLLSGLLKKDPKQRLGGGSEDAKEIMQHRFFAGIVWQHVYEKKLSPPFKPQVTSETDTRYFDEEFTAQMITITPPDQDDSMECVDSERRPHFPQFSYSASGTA
Chain of Serine/threonine-protein kinase PAK 6 (Homo sapiens) (Q9NQU5 whole entry, looked up): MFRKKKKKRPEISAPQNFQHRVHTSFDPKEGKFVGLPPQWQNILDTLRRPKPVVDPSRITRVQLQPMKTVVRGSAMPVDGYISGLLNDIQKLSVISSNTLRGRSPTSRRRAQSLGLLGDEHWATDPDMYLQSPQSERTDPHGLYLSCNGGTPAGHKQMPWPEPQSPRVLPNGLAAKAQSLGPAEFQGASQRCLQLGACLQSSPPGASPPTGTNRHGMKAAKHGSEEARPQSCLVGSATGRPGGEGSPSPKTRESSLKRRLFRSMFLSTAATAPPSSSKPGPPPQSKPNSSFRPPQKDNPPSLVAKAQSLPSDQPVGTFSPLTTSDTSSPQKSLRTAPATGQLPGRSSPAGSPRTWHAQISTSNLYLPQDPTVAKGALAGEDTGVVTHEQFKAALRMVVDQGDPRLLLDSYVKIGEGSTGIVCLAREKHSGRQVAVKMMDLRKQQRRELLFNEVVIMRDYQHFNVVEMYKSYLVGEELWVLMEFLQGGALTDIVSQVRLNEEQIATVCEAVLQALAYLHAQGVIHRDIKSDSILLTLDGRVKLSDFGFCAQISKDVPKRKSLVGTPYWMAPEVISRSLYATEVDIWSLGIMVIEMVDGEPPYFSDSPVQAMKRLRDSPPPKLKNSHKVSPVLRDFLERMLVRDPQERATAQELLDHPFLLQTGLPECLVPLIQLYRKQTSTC
Chain of Epidermal growth factor receptor (Homo sapiens) (P00533 whole entry): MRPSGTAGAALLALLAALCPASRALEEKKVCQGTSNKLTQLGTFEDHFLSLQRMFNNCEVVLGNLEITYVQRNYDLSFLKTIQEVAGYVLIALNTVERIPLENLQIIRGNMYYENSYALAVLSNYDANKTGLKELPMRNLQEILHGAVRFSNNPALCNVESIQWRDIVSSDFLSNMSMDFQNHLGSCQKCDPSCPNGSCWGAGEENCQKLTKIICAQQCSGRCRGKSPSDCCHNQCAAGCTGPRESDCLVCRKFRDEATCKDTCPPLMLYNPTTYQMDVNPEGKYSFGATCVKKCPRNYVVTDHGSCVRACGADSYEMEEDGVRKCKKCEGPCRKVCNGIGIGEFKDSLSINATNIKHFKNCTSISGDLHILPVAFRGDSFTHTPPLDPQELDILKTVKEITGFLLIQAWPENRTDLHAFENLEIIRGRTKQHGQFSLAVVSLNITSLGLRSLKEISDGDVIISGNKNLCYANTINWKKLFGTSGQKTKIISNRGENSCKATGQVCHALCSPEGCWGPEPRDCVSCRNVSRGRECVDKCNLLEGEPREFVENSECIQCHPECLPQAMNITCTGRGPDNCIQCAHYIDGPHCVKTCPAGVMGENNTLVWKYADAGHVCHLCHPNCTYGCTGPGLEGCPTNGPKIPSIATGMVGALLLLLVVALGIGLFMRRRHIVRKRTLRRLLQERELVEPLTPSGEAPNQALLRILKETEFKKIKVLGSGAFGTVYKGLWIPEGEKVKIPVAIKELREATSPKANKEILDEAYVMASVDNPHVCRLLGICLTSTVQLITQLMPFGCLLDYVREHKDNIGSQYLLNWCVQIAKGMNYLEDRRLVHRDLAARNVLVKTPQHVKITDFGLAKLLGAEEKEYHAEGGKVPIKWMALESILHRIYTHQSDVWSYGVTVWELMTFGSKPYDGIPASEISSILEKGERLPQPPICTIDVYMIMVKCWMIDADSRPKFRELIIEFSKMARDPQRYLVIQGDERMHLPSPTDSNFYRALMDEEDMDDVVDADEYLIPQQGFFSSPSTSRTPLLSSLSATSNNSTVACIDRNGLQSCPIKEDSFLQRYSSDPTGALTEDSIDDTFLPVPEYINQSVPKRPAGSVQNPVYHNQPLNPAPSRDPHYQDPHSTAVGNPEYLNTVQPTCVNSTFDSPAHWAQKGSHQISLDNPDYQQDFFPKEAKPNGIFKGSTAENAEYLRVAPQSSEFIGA
Chain of Tyrosine-protein kinase ABL1 (Homo sapiens) (P00519 whole entry): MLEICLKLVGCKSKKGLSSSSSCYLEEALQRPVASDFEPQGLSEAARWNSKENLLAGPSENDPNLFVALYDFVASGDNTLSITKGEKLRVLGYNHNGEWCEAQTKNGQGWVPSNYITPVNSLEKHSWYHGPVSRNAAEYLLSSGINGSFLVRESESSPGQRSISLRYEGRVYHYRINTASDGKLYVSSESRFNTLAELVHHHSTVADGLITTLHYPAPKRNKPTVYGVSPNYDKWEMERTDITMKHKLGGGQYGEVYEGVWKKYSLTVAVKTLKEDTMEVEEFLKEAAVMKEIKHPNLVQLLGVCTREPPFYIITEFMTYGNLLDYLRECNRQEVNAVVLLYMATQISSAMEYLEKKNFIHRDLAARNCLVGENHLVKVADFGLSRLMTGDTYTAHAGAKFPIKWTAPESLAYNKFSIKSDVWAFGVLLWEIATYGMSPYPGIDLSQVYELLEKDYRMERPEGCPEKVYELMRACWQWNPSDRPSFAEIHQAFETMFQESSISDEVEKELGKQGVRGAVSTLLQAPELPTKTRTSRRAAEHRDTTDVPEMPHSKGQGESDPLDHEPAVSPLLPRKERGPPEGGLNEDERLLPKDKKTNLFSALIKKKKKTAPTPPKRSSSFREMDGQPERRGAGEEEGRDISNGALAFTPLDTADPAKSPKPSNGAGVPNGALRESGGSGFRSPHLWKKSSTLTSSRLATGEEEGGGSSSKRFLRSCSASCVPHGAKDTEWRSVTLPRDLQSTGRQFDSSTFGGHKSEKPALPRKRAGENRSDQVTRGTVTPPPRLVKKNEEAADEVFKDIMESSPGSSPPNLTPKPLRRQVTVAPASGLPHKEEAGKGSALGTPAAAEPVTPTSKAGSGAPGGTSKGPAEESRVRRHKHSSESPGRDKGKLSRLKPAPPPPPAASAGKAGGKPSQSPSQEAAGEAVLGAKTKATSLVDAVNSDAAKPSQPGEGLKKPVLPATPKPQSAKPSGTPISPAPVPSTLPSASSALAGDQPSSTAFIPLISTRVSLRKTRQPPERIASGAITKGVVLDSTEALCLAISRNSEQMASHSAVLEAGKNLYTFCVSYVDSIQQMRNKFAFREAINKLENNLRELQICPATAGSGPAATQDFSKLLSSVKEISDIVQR

With `Cc1cccn(-c2ccc(-c3ccc4c(C(=O)NCc5ccncc5)n[nH]c4c3)c(Cl)c2)c1=O`, the Activity in [1] was found to be 106%; in [2] it was 98.8%; in [3], 97%; in [4], 87.8%; in assay [5], 88.4%; in assay [6], 99.1%. Besides, the Activity in assay [7] was found to be 112%; in assay [8], 89.3%; in assay [9], 99%; in assay [10], 89.6%; in assay [11] it was 88.7%; in assay [12], 88.6%. Further, the Activity in [13] was 78%; in assay [14], 27.6%; in assay [15] it was 104%; in [16], 80%. Further, the inhibition result in assay [17] is “Dose-dependent effect”.
